This note sets out measurements from ChEMBL document CHEMBL3232716, “Tailoring cytotoxicity of antimicrobial peptidomimetics with high activity against multidrug-resistant Escherichia coli” (J Med Chem, 2014).

≈ marks a conversion by molar mass, not a printed value.

One data set has as its system Staphylococcus aureus. Put plainly: Antibacterial activity against methicillin-resistant Staphylococcus aureus ATCC 33591 after 18 hrs by microdilution broth method. Type of data set: functional. As to conditions: ATCC 33591, 18 h; call rule not given here. Summed up: (§1)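 CLSI broth microdilution. […] Incubated 35 °C in ambient air for 18 h. MIC taken as the lowest concentration with no visible growth versus the compound-free control. Reported as median and range of three independent biological replicates run on separate days.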
On the technique in general: Broth dilution looks for growth in wells or tubes with falling amounts of substance.

Data set [1] has as its system Escherichia coli. The data set is described as follows: Antibacterial activity against Escherichia coli ATCC 25922 after 18 hrs by microdilution broth method. Type of data set: functional. The note with it: ATCC 25922, 18 h. The procedure, abridged:
as §1

The next data set concerns Acinetobacter baumannii. The data set is described as follows: Antibacterial activity against multidrug-resistant Acinetobacter baumannii clinical isolate E2-1228625 after 18 hrs by microdilution broth method. Format: functional. As to conditions: clinical isolate E2-1228625, 18 h.
Another data set has as its system HeLa. Put plainly: Cytotoxicity against human HeLa cells after 1 hr by MTS/PMS assay. Type of data set: cell-based. The procedure, abridged: (§2)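 Monolayers (passage 4–10) grown ~21–25 h to ~90% confluence. Seeding per well: HeLa 8000, HepG2 23 000, NIH 3T3 22 000, IEC-6 16 000, Caco-2 25 000. Cells washed with HBSS/10 mM Hepes pH 7.4 and exposed 1 h at 37 °C, 50 rpm, to compound 0–2000 μM in culture medium. MTS 240 μg/mL/PMS 2.4 μg/mL for 1.5–4 h, A492. Viability referenced to SDS and untreated controls; IC50 from one biological replicate in triplicate.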

A further data set relates to Caco-2. The data set is described as follows: Cytotoxicity against human Caco2 cells after 1 hr by MTS/PMS assay. Format: cell-based. The note with it: Caco-2, 1 h. Summed up:
as §2

Another data set has as its system HepG2. The data set is described as follows: Cytotoxicity against human HepG2 cells after 1 hr by MTS/PMS assay. Type of data set: cell-based. The note with it: HepG2, 1 h. The procedure, abridged: as §2
Data set [2] is described as follows: Cytotoxicity against rat IEC-6 cells after 1 hr by MTS/PMS assay. Type of data set: cell-based. The note with it: IEC-6, 1 h. Summed up:
as §2

Data set [3] is described as follows: Cytotoxicity against mouse NIH/3T3 cells after 1 hr by MTS/PMS assay. Format: cell-based. The note with it: NIH3T3, 1 h. The procedure, abridged: as §2
Data set [4] is described as follows: Binding affinity to synthetic POPC/POPG liposomal membrane at 20 uM by circular dichroism analysis. Type of data set: physicochemical. As to conditions: artificial membrane. Summed up: (§3)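 CD spectra recorded with 20 μM test compound and 2 mM liposomes in 10 mM Tris buffer, pH 7.5. Liposomes were roughly 100 nm: POPC/POPG 7:3 (bacterial model) or POPC/POPG/cholesterol 5:3:2 (mammalian model). Lipid concentration was standardized by enzymatic phospholipid colorimetric assay.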
Background: Circular dichroism is the unequal absorption of left and right circularly polarised light.

A short description of data set [5]: Binding affinity to cholesterol containing synthetic POPC/POPG liposomal membrane at 20 uM by circular dichroism analysis. Type of data set: physicochemical. The note with it: artificial membrane. The procedure, abridged: as §3
In data set [6] the test system is Escherichia coli. The data set is described as follows: Antibacterial activity against extended-spectrum beta-lactamase producing multidrug-resistant and colistin-susceptible Escherichia coli CTX-M-15 clinical isolate Aar 11 after 18 hrs by microdilution broth method. The note with it: CTX-M-15, 18 h. Format: functional.
Data set [7] deals with Escherichia coli. Put plainly: Antibacterial activity against NDM-1 producing Escherichia coli clinical isolate 74859898 after 18 hrs by microdilution broth method. Format: functional. The note with it: clinical isolate 74859898, 18 h.
In another data set the test system is Enterococcus faecium. The data set is described as follows: Antibacterial activity against vancomycin-resistant Enterococcus faecium ATCC 700221 after 18 hrs by microdilution broth method. The note with it: ATCC 700221, 18 h.

The term MIC denotes the lowest concentration that inhibits growth of the organism. Low values mean inhibition by little substance, high ones a need for much substance. As to `O=C(O)c1cn(C2CC2)c2cc(N3CCNCC3)c(F)cc2c1=O` [CIPROFLOXACIN], the figures for the MIC against Staphylococcus aureus and in the data set on Escherichia coli [1] were 0.25 µM (≈ 0.0828 µg/mL) and below 0.125 µM, respectively.
One may read the IC50 as the concentration at which inhibition is half-maximal. Low values mean inhibition by little substance, high ones a need for much substance. As to `CC(=O)N[C@@H](CCCCNC(=N)N)C(=O)N(CCC(=O)N[C@@H](CCCCN)C(=O)N(CCC(=O)N[C@@H](CCCCNC(=N)N)C(=O)N(CCC(=O)N[C@@H](CCCCN)C(=O)N(CCC(=O)N[C@@H](CCCCNC(=N)N)C(=O)N(CCC(N)=O)[C@@H](C)c1ccccc1)[C@@H](C)c1ccccc1)[C@@H](C)c1ccccc1)[C@@H](C)c1ccccc1)[C@@H](C)c1ccccc1`, the minimal inhibitory concentration (MIC) in the data set with Acinetobacter baumannii amounted to 64 µM (≈ 109 µg/mL); in the data set on Staphylococcus aureus, 16 µM (≈ 27.2 µg/mL); against Escherichia coli [1] it was 8 µM (≈ 13.6 µg/mL); against Escherichia coli [6], 8 µM (≈ 13.6 µg/mL); against Escherichia coli [7] it was 8 µM (≈ 13.6 µg/mL); in the data set with Enterococcus faecium it was 64 µM (≈ 109 µg/mL). The IC50 is 136 µM with HeLa; above 1000 µM with Caco-2; 185 µM in the data set with HepG2; 186 µM in data set [2]; 237 µM in data set [3]. Further, the Activity entry in data set [4] and in data set [5] was “Not Active” throughout.
With `CN[C@H](CC(C)C)C(=O)N[C@H]1C(=O)N[C@@H](CC(N)=O)C(=O)N[C@H]2C(=O)N[C@H]3C(=O)N[C@H](C(=O)N[C@H](C(=O)O)c4cc(O)cc(O)c4-c4cc3ccc4O)[C@H](O)c3ccc(c(Cl)c3)Oc3cc2cc(c3O[C@@H]2O[C@H](CO)[C@@H](O)[C@H](O)[C@H]2O[C@H]2C[C@](C)(N)[C@H](O)[C@H](C)O2)Oc2ccc(cc2Cl)[C@H]1O` [VANCOMYCIN], the MIC against Acinetobacter baumannii was above 128 µM; in the data set on Staphylococcus aureus, 0.5 µM (≈ 0.725 µg/mL); with Escherichia coli [1], above 128 µM; against Escherichia coli [6] it was above 128 µM; against Escherichia coli [7], above 128 µM; against Enterococcus faecium, 128 µM (≈ 186 µg/mL).
In the case of `CC[C@H](C)[C@H](NC(=O)CN)C(=O)NCC(=O)N[C@@H](C)C(=O)N[C@H](C(=O)N[C@@H](CC(C)C)C(=O)N[C@@H](CCCCN)C(=O)N[C@H](C(=O)N[C@@H](CC(C)C)C(=O)N[C@H](C(=O)N[C@H](C(=O)NCC(=O)N[C@@H](CC(C)C)C(=O)N1CCC[C@H]1C(=O)N[C@@H](C)C(=O)N[C@@H](CC(C)C)C(=O)N[C@H](C(=O)N[C@@H](CO)C(=O)N[C@@H](Cc1c[nH]c2ccccc12)C(=O)N[C@H](C(=O)N[C@@H](CCCCN)C(=O)N[C@@H](CCCNC(=N)N)C(=O)N[C@@H](CCCCN)C(=O)N[C@@H](CCCNC(=N)N)C(=O)N[C@@H](CCC(N)=O)C(=O)N[C@@H](CCC(N)=O)C(N)=O)[C@@H](C)CC)[C@@H](C)CC)[C@@H](C)O)[C@@H](C)O)C(C)C)C(C)C` [MELITTIN], the IC50 in the data set with HeLa is 1.9 µM; with Caco-2 it was 4.5 µM; with HepG2, 2.5 µM.
In the case of `CO/N=C(\C(=O)N[C@@H]1C(=O)N2C(C(=O)O)=C(COC(C)=O)CS[C@H]12)c1csc(N)n1` [CEFOTAXIME], the MIC in the data set with Acinetobacter baumannii is above 128 µM; with Staphylococcus aureus, above 128 µM; with Escherichia coli [1] it was below 0.125 µM; in the data set on Escherichia coli [6] it was above 128 µM; in the data set with Escherichia coli [7], above 128 µM; against Enterococcus faecium it was above 128 µM.
